# Assay results reported in ChEMBL document CHEMBL5226322, “Harnessing the Role of HDAC6 in Idiopathic Pulmonary Fibrosis: Design, Synthesis, Structural Analysis, and Biological Evaluation of Potent Inhibitors” (J Med Chem, 2021).
# Activity calls are given as the source filed them. The rule behind the calls is not given here.
# Columns and labels:
# Histone deacetylase 1 [1] = biological target: T1, Histone deacetylase 1 (Homo sapiens, UniProt Q13547); test: Inhibition of human recombinant HDAC1 using ZMAL (Z-(Ac)Lys-AMC) as fluorogenic substrate incubated for 120 mins by microplate reader assay
# [2] = biological target: T2, Protein deacetylase HDAC6 (Homo sapiens, UniProt Q9UBN7); test: Inhibition of human recombinant HDAC6 using ZMAL (Z-(Ac)Lys-AMC) as fluorogenic substrate incubated for 120 mins by microplate reader assay
# T2 sequence (Q9UBN7 whole entry): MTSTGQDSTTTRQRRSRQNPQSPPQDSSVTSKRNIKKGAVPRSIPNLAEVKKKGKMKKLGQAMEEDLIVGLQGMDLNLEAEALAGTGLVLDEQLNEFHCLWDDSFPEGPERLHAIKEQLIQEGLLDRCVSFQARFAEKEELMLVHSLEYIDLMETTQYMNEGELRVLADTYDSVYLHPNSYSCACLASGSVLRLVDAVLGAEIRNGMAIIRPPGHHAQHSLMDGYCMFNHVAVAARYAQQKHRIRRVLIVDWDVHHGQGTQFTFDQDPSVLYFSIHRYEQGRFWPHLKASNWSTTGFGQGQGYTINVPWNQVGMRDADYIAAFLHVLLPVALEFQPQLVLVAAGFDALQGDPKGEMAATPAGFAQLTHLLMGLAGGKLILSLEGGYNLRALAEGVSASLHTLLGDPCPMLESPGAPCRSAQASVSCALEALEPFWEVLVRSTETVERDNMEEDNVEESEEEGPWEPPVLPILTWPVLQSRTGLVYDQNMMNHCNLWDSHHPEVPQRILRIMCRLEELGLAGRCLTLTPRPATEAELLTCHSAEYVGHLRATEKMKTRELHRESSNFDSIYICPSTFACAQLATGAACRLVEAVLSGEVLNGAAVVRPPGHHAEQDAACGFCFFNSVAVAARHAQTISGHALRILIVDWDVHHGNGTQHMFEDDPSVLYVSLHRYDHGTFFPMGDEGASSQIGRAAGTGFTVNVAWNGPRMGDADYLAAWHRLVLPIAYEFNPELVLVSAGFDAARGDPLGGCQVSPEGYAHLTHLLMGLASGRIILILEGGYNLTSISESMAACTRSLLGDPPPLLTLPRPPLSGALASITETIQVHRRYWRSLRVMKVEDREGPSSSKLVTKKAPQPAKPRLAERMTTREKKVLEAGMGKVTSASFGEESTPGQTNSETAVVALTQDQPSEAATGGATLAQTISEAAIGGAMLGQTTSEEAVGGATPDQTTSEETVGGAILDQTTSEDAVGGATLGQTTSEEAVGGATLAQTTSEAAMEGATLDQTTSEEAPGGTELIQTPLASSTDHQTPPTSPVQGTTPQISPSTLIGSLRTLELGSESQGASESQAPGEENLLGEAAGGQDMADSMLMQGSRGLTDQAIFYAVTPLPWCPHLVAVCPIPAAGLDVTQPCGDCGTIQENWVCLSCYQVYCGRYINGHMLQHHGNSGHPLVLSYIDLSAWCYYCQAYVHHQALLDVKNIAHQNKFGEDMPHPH
# [3] = biological target: T3, Protein deacetylase HDAC6 (Homo sapiens) (UniProt Q9UBN7); test: Inhibition of HDAC6 in human NB-4 cells assessed as increase in acetylation of alpha-tubulin at 5 uM incubated for 30 hrs by western blot analysis; format: cell-based
# T3 sequence (whole entry): T2 sequence (Q9UBN7 whole entry)
# Outline: (§1)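 Whole lysates (35 μg) and acid-extracted histones (2 μg) run on SDS-PAGE and blotted for acetylated tubulin or acetyl-histone H3; GAPDH or H4 as loading controls.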
# [4] = biological target: T3, Protein deacetylase HDAC6 (Homo sapiens); test: Inhibition of HDAC6 in human U87 cells assessed as increase in acetylation of alpha-tubulin at 5 uM incubated for 30 hrs by western blot analysis; format: cell-based; outline: as §1
# Histone deacetylase 1 [5] = biological target: T1, Histone deacetylase 1; test: Inhibition of HDAC1 in human NB-4 cells assessed as increase in acetylation of histone H3 at 5 uM incubated for 30 hrs by western blot analysis; format: cell-based; outline: as §1
# Histone deacetylase 1 [6] = biological target: T1, Histone deacetylase 1; test: Inhibition of HDAC1 in human U87 cells assessed as increase in acetylation of histone H3 at 5 uM incubated for 30 hrs by western blot analysis; format: cell-based; outline: as §1
# Homo sapiens = species: Homo sapiens; test: Inhibition of broncho-sphere formation in IPF patient derived human lung organoid assessed as inhibition of 3D organoid formation at 0.1 to 50 nM incubated for 14 days by Bright-field microscopy analysis; format: functional; conditions: dose 0.1-50 nM, time 14.0 day
# Outline: (§2)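 Airway basal cells from bronchial brushings of IPF patients, 10⁴ cells in Matrigel on transwell inserts with 1:1 BEGM/DMEM. Treated 14 days (1–50 nM per methods; 0.1–50 nM per legend), medium changed every 7 days.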
# Airway basal cell [7] = test: Inhibition of spheroid count in IPF patient derived human Airway basal cell assessed as reduction in sphere count at 20 to 50 nM incubated for 14 days by Bright-field microscopy analysis; format: functional, cell-based; conditions: dose 20-50 nM, time 14.0 day; outline: as §2
# [8] = Inhibition of spheroid count in IPF patient derived human Airway basal cell incubated for 14 days by Bright-field microscopy analysis; format: functional, cell-based; outline: as §2
# [9] = Inhibition of cell proliferation in IPF patient derived human Airway basal cell incubated for 14 days by MTT assay; format: functional, cell-based; conditions: 336 h
# Outline: (§3)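 IPF patient airway basal cell 3D organoid cultures (10⁴ cells in Matrigel, 1:1 BEGM/DMEM) treated 14 days at 1–50 nM, medium changed weekly. Proliferation read by colorimetric MTT on day 14. Mean ± SEM of triplicates, n=3; repeated-measures ANOVA/Friedman test. Reported IC50 is the mean of the count-based and MTT-based IC50s.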
# Airway basal cell [10] = test: Inhibition of cell proliferation in IPF patient derived human Airway basal cell at 20 to 50 nM incubated for 14 days by MTT assay; format: functional, cell-based; conditions: dose 20-50 nM, time 14.0 day; outline: as §3
# Histone deacetylase 8 = biological target: T4, Histone deacetylase 8 (Homo sapiens, UniProt Q9BY41); test: Inhibition of human recombinant HDAC8 using FLUOR DE LYS fluorometric substrate pre-incubated for 15 mins and followed by substrate addition and measured after 60 mins by microplate reader assay
# T4 sequence (Q9BY41 whole entry): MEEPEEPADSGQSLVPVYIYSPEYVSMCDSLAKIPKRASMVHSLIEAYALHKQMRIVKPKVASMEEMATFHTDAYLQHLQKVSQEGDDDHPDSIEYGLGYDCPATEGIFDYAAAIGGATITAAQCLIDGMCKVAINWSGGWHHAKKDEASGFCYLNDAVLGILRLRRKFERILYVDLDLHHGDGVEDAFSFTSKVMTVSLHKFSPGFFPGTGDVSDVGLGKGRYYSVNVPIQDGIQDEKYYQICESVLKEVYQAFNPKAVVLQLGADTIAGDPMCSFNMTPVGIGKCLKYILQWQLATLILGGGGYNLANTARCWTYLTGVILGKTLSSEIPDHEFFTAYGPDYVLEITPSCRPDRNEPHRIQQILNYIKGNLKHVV
# Outline: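 Recombinant human HDAC8 at 0.45 U/reaction with 0.5% DMSO; DMSO-only enzyme served as control. Enzyme preincubated 15 min with compound, then Fluor de Lys substrate added (50 μM final) for 1 h at 30 °C. Quenched with 2 μM TSA in Developer II for a further 1 h at 30 °C. Fluorescence read at ex 370/em 450 nm. IC50 from nonlinear dose-response fit.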
# [11] = biological target: T3, Protein deacetylase HDAC6 (Homo sapiens); test: Inhibition of HDAC6 in human U2OS cells assessed as increase in acetylation of alpha-tubulin at 5 uM incubated for 30 hrs by western blot analysis; format: cell-based; outline: as §1
# NIH3T3 [12] = test: Cytotoxicity in mouse NIH3T3 cells assessed as reduction in cell viability at 1 uM incubated for 24 hrs by neutral red uptake method based UV/visible spectrophotometer analysis; format: toxicity; conditions: nih3t3, 24 h
# Outline: (§4)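 NIH3T3 mouse fibroblasts grown in DMEM with 10% FCS, L-glutamine/pen-strep and non-essential amino acids (37 °C, 5% CO2). Exposed 24 h to compound diluted from a DMSO stock into medium. Viability measured by Neutral Red uptake: 3 h in NR medium, then acetic acid/ethanol desorb, absorbance at 540 nm. Student's t-test, p<0.05.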
# NIH3T3 [13] = test: Cytotoxicity in mouse NIH3T3 cells assessed as reduction in cell viability at 2 uM incubated for 24 hrs by neutral red uptake method based UV/visible spectrophotometer analysis; format: toxicity; conditions: nih3t3, 24 h; outline: as §4
# NIH3T3 [14] = test: Cytotoxicity in mouse NIH3T3 cells assessed as reduction in cell viability at 5 uM incubated for 24 hrs by neutral red uptake method based UV/visible spectrophotometer analysis; format: toxicity; conditions: nih3t3, 24 h
# Outline: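 NIH3T3 fibroblasts grown in DMEM with 10% FCS, L-glutamine/pen-strep and non-essential amino acids at 37 °C, 5% CO2. Monolayers exposed 24 h to compound diluted from a DMSO stock into medium. Neutral Red medium then added for 3 h at 37 °C. Dye extracted with acetic acid/ethanol desorb solution and absorbance read at 540 nm. Student's t-test, p<0.05.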
# NIH3T3 [15] = test: Cytotoxicity in mouse NIH3T3 cells assessed as reduction in cell viability at 7.5 uM incubated for 24 hrs by neutral red uptake method based UV/visible spectrophotometer analysis; format: toxicity; conditions: nih3t3, 24 h; outline: as §4
# NIH3T3 [16] = test: Cytotoxicity in mouse NIH3T3 cells assessed as reduction in cell viability at 20 uM incubated for 24 hrs by neutral red uptake method based UV/visible spectrophotometer analysis; format: toxicity; conditions: nih3t3, 24 h; outline: as §4
# T1 sequence (Q13547 whole entry): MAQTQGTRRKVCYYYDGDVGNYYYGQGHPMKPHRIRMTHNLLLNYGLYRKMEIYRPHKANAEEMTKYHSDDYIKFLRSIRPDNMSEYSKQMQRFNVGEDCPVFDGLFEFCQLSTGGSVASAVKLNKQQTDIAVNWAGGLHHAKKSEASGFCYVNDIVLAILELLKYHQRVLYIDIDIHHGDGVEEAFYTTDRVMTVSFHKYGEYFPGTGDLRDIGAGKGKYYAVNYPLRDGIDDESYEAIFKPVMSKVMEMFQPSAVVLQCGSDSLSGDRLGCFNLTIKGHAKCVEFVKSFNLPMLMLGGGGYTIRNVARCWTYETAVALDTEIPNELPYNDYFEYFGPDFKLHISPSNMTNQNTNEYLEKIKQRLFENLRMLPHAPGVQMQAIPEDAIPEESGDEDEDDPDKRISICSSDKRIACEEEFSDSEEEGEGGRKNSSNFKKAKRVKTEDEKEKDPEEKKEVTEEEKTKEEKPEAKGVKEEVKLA
smiles,measurement,setting,value
CC1(C)c2ccccc2N(Cc2ccc(C(=O)NO)cc2)[C@@H]1c1cccnc1,IC50,Histone deacetylase 1 [1],3380 nM
same,IC50,[2],71.3 nM
CC1(C)c2ccccc2N(Cc2ccc(C(=O)NO)cc2)[C@H]1c1cccnc1,IC50,Histone deacetylase 1 [1],16200 nM
same,IC50,[2],90.6 nM
CC1(C)c2ccccc2N(Cc2ccc(C(=O)NO)s2)C1c1cccnc1 (racemic),IC50,Histone deacetylase 1 [1],6320 nM
same,IC50,[2],811 nM
CC(C)(C)OC(=O)N1CCC2(CC1)c1ccccc1N(Cc1ccc(C(=O)NO)cc1)C2c1cccnc1 (racemic),IC50,Histone deacetylase 1 [1],8100 nM
same,IC50,[2],152 nM
CC1(C)c2ccccc2N(Cc2ccc(C(=O)NO)cc2)C1c1ccccc1 (racemic),IC50,Histone deacetylase 1 [1],18700 nM
same,IC50,[2],166 nM
CN1CCC2(CC1)c1ccccc1N(Cc1ccc(C(=O)NO)cc1)C2c1cccc(Cl)c1 (racemic),IC50,Histone deacetylase 1 [1],8100 nM
same,IC50,[2],111 nM
CN1CCC2(CC1)c1ccccc1N(Cc1ccc(C(=O)NO)cc1)C2c1ccc(F)cc1 (racemic),IC50,Histone deacetylase 1 [1],6160 nM
same,IC50,[2],142 nM
same,inhibition,[3],Active
same,inhibition,[4],Active
same,inhibition,Histone deacetylase 1 [5],inactive
same,inhibition,Histone deacetylase 1 [6],inactive
COc1ccc2c(c1)C(C)(C)C(c1cccnc1)N2Cc1ccc(C(=O)NO)cc1 (racemic),IC50,Histone deacetylase 1 [1],5320 nM
same,IC50,[2],67.2 nM
CN1CCC2(CC1)c1ccccc1N(Cc1ccc(C(=O)NO)cc1)C2c1ccccc1 (racemic),IC50,Histone deacetylase 1 [1],4290 nM
same,IC50,[2],73.2 nM
same,inhibition,[3],Active
same,inhibition,[4],Active
same,inhibition,Histone deacetylase 1 [5],inactive
same,inhibition,Histone deacetylase 1 [6],inactive
same,inhibition,Homo sapiens,Dose-Dependent Effect
same,inhibition,Airway basal cell [7],Active
same,IC50,[8],2.55 nM
same,IC50,[9],0.154 nM
same,inhibition,Airway basal cell [10],Active
CC1(C)c2ccccc2N(Cc2ccc(OCCCC(=O)NO)cc2)C1c1cccnc1 (racemic),IC50,Histone deacetylase 1 [1],1630 nM
same,IC50,[2],616 nM
CC1(C)c2ccccc2N(Cc2ccc(C(=O)NO)cc2)C1c1ccncc1 (racemic),IC50,Histone deacetylase 1 [1],10800 nM
same,IC50,[2],61.1 nM
same,IC50,Histone deacetylase 8,4640 nM
same,inhibition,[3],Active
same,inhibition,[4],Active
same,inhibition,Histone deacetylase 1 [5],inactive
same,inhibition,Histone deacetylase 1 [6],inactive
same,inhibition,[11],Active
same,inhibition,Homo sapiens,Dose-Dependent Effect
same,inhibition,Airway basal cell [7],Active
same,IC50,[8],4.35 nM
same,IC50,[9],4.97 nM
same,inhibition,Airway basal cell [10],Active
CN1CCC2(CC1)c1ccccc1N(Cc1ccc(C(=O)NO)cc1)C2c1cccnc1 (racemic),IC50,Histone deacetylase 1 [1],7600 nM
same,IC50,[2],112 nM
CN1CCC2(CC1)c1ccccc1N(Cc1ccc(C(=O)NO)cc1)C2c1ccc(Cl)cc1 (racemic),IC50,Histone deacetylase 1 [1],3650 nM
same,IC50,[2],165 nM
O=C(CCCCCCC(=O)Nc1ccccc1)NO [VORINOSTAT],Activity,NIH3T3 [12],83%
same,Activity,NIH3T3 [13],62%
same,Activity,NIH3T3 [14],31%
same,Activity,NIH3T3 [15],22%
same,Activity,NIH3T3 [16],7%
